Experimental data from ChEMBL document CHEMBL1121800, “Fibrin Polymerization. 1. Alkylating peptide inhibitors of fibrin polymerization” (1981).
Where a SMILES comes first, the peptide text is derived from it. [ ]: non-standard residue; d: D form. The star is where a group is joined. Phe(4-NO2) = N[C@@H](Cc1ccc([N+](=O)[O-])cc1)C(=O)O; Chlorambucil = O=C(CCCc1ccc(N(CCCl)CCCl)cc1)*; Phe(4-NH2) = Nc1ccc(C[C@H](N)C(=O)O)cc1

Experiments:
Assay type in all cases: functional
[1] = organism: Homo sapiens; test: Compound was evaluated for its ability to inhibit fibrin polymerization.; parameters: concentration or dose not given beside the values; conditions: dose or concentration not given here
Summary of the method: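 Fibrin monomer from human fibrinogen (8.3 mg protein/mL solution) diluted into phosphate buffer (80 mM, pH 6.3) containing peptide; reaggregation followed at 350 nm. Optional preincubation: peptide in 1 M NaBr/0.05 M NaOAc pH 5.3 with monomer, 15 min, room temperature, before buffer addition. Molar activity from linear dose-response slope versus reference tetrapeptide, averaged values.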

[2] = target: Prothrombin (Homo sapiens) (UniProt P00734); test: Compound was evaluated for its ability to inhibit thrombin catalyzed amidolysis; conditions: concentration not given here
Summary of the method: (§1)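 Thrombin (0.5 unit) at 37 °C with 0.25 mL of 1 mM Tos-Gly-Pro-Arg-p-nitroanilide, 0.25 mL saline containing 2 mg/mL peptide, and 1.5 mL saline. Chromophore read at 405 nm. Where indicated, peptide and thrombin were preincubated 15 min at 4 °C before substrate addition.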

[3] = Compound was evaluated for its ability to inhibit the thrombin-initiated clotting time of citreated human plasma.; parameters: concentration or dose not given beside the values
Summary of the method: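 Bovine thrombin in saline, dosed to give a 20 s clot, added to 200 µL citrated human plasma plus 100 µL saline containing peptide at 37 °C. Time to first clot recorded. Chlorambucil peptides came from DMSO stock diluted in saline; optional 15 min, 4 °C preincubation with plasma or thrombin. Molar activity from dose-response slope versus reference, with molarity from amino acid analysis.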

[4] = target: Prothrombin (Homo sapiens) (UniProt P00734); test: Compound was evaluated for its ability to inhibit thrombin catalyzed amidolysis.; parameters: concentration or dose not given beside the values; conditions: concentration not given here; summary of the method: as §1
[5] = Relative potency was determined

| Compound | inhibition [1] | inhibition [2] | Inhibition [3] | inhibition [4] | Relative potency [5] |
| --- | --- | --- | --- | --- | --- |
| NCC(=O)N1CCC[C@H]1C(=O)N[C@@H](CCCN=C(N)N)C(=O)N1CCC[C@H]1C(=O)O | 100% | 0% | 100% |  |  |
| NCC(=O)N1CCC[C@H]1C(=O)N[C@@H](CCCN=C(N)N)C(=O)N1CCC[C@H]1C(=O)N[C@@H](Cc1ccc([N+](=O)[O-])cc1)C(=O)O (stereo in doubt; 10) [listing 1 of 2 here] | 88% |  |  | 0% | 0.83 |
| N=C(N)NCCC[C@H](NC(=O)CCCc1ccc(N(CCCl)CCCl)cc1)C(=O)N1CCC[C@H]1C(=O)O |  |  | 0% |  |  |
| NCC(=O)N1CCC[C@H]1C(=O)N[C@@H](CCCN=C(N)N)C(=O)N1CCC[C@H]1C(=O)N[C@@H](Cc1ccc([N+](=O)[O-])cc1)C(=O)O (stereo in doubt; 10) [listing 2 of 2 here] |  |  | 73% |  |  |
| NCC(=O)N1CCC[C@H]1C(=O)N[C@@H](CCCN=C(N)N)C(=O)N[C@@H](Cc1ccc([N+](=O)[O-])cc1)C(=O)O (stereo in doubt; 9) [listing 1 of 2 here] |  |  | 2% |  |  |
| NCC(=O)N1CCC[C@H]1C(=O)N[C@@H](CCCN=C(N)N)C(=O)N1CCC[C@H]1C(=O)N[C@@H](Cc1ccc(N)cc1)C(=O)O (H-GPRP[Phe(4-NH2)]-OH) | 105% |  | 81% | 0% |  |
| N=C(N)NCCC[C@H](NC(=O)[C@@H]1CCCN1C(=O)CNC(=O)CCCc1ccc(N(CCCl)CCCl)cc1)C(=O)N1CCC[C@H]1C(=O)O (Chlorambucil-GPRP-OH) |  |  | 0% |  |  |
| N=C(N)NCCC[C@H](NC(=O)[C@@H]1CCCN1C(=O)CCCc1ccc(N(CCCl)CCCl)cc1)C(=O)N1CCC[C@H]1C(=O)O |  |  | 0% |  |  |
| NCC(=O)N1CCC[C@H]1C(=O)N[C@@H](CCCN=C(N)N)C(=O)N[C@@H](Cc1ccc([N+](=O)[O-])cc1)C(=O)O (stereo in doubt; 19) [listing 1 of 2 here] |  |  |  | 0% |  |
| NCC(=O)N[C@@H](Cc1ccc([N+](=O)[O-])cc1)C(=O)N[C@@H](CCCN=C(N)N)C(=O)N1CCC[C@H]1C(=O)O (H-G[Phe(4-NO2)]RP-OH) |  |  | 10% | 0% |  |
| NCC(=O)N1CCC[C@H]1C(=O)N[C@@H](CCCN=C(N)N)C(=O)N[C@@H](Cc1ccc([N+](=O)[O-])cc1)C(=O)O (stereo in doubt; 9) [listing 2 of 2 here] | 0% |  |  | 0% |  |
| NCC(=O)N1CCC[C@H]1C(=O)N[C@@H](CCCN=C(N)N)C(=O)N1CCC[C@H]1C(=O)N[C@@H](Cc1ccc([N+](=O)[O-])cc1)C(=O)O (stereo in doubt; 20) |  |  |  | 0% |  |
| NCC(=O)N1CCC[C@H]1C(=O)N[C@@H](CCCN=C(N)N)C(=O)N[C@@H](Cc1ccc([N+](=O)[O-])cc1)C(=O)O (stereo in doubt; 19) [listing 2 of 2 here] |  |  | 14% |  |  |
| NCC(=O)N1CCC[C@H]1C(=O)N[C@@H](Cc1ccc([N+](=O)[O-])cc1)C(=O)N1CCC[C@H]1C(=O)O (H-GP[Phe(4-NO2)]P-OH) |  |  | 0% | 0% |  |
| NCC(=O)N1CCC[C@H]1C(=O)N[C@@H](CCCN=C(N)N)C(=O)N[C@@H](Cc1ccc(N)cc1)C(=O)O (H-GPR[Phe(4-NH2)]-OH) | 22% |  | 5% | 0% | 0.22 |
